Experimental data as given in ChEMBL document CHEMBL3045566, “Phytochemicals from Cunninghamia konishii Hayata act as antifungal agents” (2012).

Tested on: Gloeophyllum trabeum
Experiment: Antifungal activity against Gloeophyllum trabeum BCRC 31614 (wood decay fungi) assessed as reduction of fungi mycelium growth at 100 ug/ml
Type: functional
Procedure, shortened: (§1)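 Fungi kept on potato dextrose agar at 4 °C. Samples dissolved in 150 μL ethanol and mixed into 15 mL PDA to give the final concentration. A 5 mm mycelial plug from the culture edge was placed centrally on each 9-cm plate. Plates were held in the dark at 26 ± 2 °C and 70% RH. Antifungal index was scored once control plates without test material were fully overgrown.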

Q: With `C=CC(=C)CC[C@@H]1[C@@]2(C)CCCC(C)(C)[C@@H]2CC[C@@]1(C)O` [ISOABIENOL] as the molecule, how does the inhibition at 100 µg/mL read?
A: 6.8%

Q: With `CCCCCCCCCC[N+](C)(C)CCCCCCCCCC` [DIDECYLDIMETHYLAMMONIUM CHLORIDE] as the molecule, how does the inhibition at 100 µg/mL read?
A: 100%

Q: `C[C@@H]1CC[C@H]2C(C)(C)[C@H]3C[C@@]12CC[C@@]3(C)O` [CEDROL] was tested. Which inhibition at 100 µg/mL did it give?
A: 68.3%

Q: For `CC1=C[C@@H]2[C@@H](CC1)[C@@](C)(O)CC[C@H]2C(C)C` [T-CADINOL], which inhibition at 100 µg/mL is on record?
A: 100%

Q: Which inhibition at 100 µg/mL does the source give for `CC1=C[C@H]2[C@H](C(C)C)CC[C@](C)(O)[C@H]2CC1` [T-MUUROLOL] here?
A: 100%

Tested on: Lenzites betulinus
Experiment: Antifungal activity against Lenzites betulinus BCRC 35296 assessed as reduction of fungi mycelium growth at 100 ug/ml
Type: functional
Procedure, shortened: as §1

Q: Which inhibition at 100 µg/mL does the source give for `C=CC(=C)CC[C@@H]1[C@@]2(C)CCCC(C)(C)[C@@H]2CC[C@@]1(C)O` [ISOABIENOL] here?
A: 25.6%

Q: How did the inhibition at 100 µg/mL turn out when `CCCCCCCCCC[N+](C)(C)CCCCCCCCCC` [DIDECYLDIMETHYLAMMONIUM CHLORIDE] was run?
A: 100%

Q: `C[C@@H]1CC[C@H]2C(C)(C)[C@H]3C[C@@]12CC[C@@]3(C)O` [CEDROL] was tested. Which inhibition at 100 µg/mL did it give?
A: 95.5%

Q: For `CC1=C[C@@H]2[C@@H](CC1)[C@@](C)(O)CC[C@H]2C(C)C` [T-CADINOL], which inhibition at 100 µg/mL is on record?
A: 100%

Q: Which inhibition at 100 µg/mL does the source give for `CC1=C[C@H]2[C@H](C(C)C)CC[C@](C)(O)[C@H]2CC1` [T-MUUROLOL] here?
A: 100%

Tested on: Laetiporus sulphureus
Experiment: Antifungal activity against Laetiporus sulphureus BCRC 35305 (wood decay fungi) assessed as reduction of fungi mycelium growth at 100 ug/ml
Type: functional
Procedure, shortened: as §1

Q: With `C=CC(=C)CC[C@@H]1[C@@]2(C)CCCC(C)(C)[C@@H]2CC[C@@]1(C)O` [ISOABIENOL] as the molecule, how does the inhibition at 100 µg/mL read?
A: 8.2%

Q: Which inhibition at 100 µg/mL does the source give for `CCCCCCCCCC[N+](C)(C)CCCCCCCCCC` [DIDECYLDIMETHYLAMMONIUM CHLORIDE] here?
A: 100%

Q: Which inhibition at 100 µg/mL does the source give for `C[C@@H]1CC[C@H]2C(C)(C)[C@H]3C[C@@]12CC[C@@]3(C)O` [CEDROL] here?
A: 100%

Q: With `CC1=C[C@@H]2[C@@H](CC1)[C@@](C)(O)CC[C@H]2C(C)C` [T-CADINOL] as the molecule, how does the inhibition at 100 µg/mL read?
A: 100%

Q: For `CC1=C[C@H]2[C@H](C(C)C)CC[C@](C)(O)[C@H]2CC1` [T-MUUROLOL], which inhibition at 100 µg/mL is on record?
A: 100%

Tested on: Trametes versicolor
Experiment: Antifungal activity against Trametes versicolor BCRC 35253 wood decay fungi assessed as reduction of fungi mycelium growth at 100 ug/ml
Type: functional
Procedure, shortened: as §1

Q: For `C=CC(=C)CC[C@@H]1[C@@]2(C)CCCC(C)(C)[C@@H]2CC[C@@]1(C)O` [ISOABIENOL], which inhibition at 100 µg/mL is on record?
A: 27.8%

Q: `CCCCCCCCCC[N+](C)(C)CCCCCCCCCC` [DIDECYLDIMETHYLAMMONIUM CHLORIDE] was tested. Which inhibition at 100 µg/mL did it give?
A: 100%

Q: For `C[C@@H]1CC[C@H]2C(C)(C)[C@H]3C[C@@]12CC[C@@]3(C)O` [CEDROL], which inhibition at 100 µg/mL is on record?
A: 74.8%

Q: Which inhibition at 100 µg/mL does the source give for `CC1=C[C@@H]2[C@@H](CC1)[C@@](C)(O)CC[C@H]2C(C)C` [T-CADINOL] here?
A: 51.4%

Q: How did the inhibition at 100 µg/mL turn out when `CC1=C[C@H]2[C@H](C(C)C)CC[C@](C)(O)[C@H]2CC1` [T-MUUROLOL] was run?
A: 39.5%
